The values below come from ChEMBL document CHEMBL5214901 (J Med Chem, 2021).

pIC50: −log10 of the molar value. Active and inactive are the calls of the source. The calls are words filed in the database; no cut-off is given here. Bounds are passed on as bounds.

Assay [1] deals with Integrin alpha-V/beta-6 (Homo sapiens, UniProt P06756+P18564). The assay is described as follows: Inhibition of human recombinant integrin alphavbeta6 incubated for 1 hr by ELISA assay. It counts as protein-complex assay. (ELISA stands for enzyme-linked immunosorbent assay.)
Integrin alpha-V/beta-6, sequence (P06756 31-889 limits assumed): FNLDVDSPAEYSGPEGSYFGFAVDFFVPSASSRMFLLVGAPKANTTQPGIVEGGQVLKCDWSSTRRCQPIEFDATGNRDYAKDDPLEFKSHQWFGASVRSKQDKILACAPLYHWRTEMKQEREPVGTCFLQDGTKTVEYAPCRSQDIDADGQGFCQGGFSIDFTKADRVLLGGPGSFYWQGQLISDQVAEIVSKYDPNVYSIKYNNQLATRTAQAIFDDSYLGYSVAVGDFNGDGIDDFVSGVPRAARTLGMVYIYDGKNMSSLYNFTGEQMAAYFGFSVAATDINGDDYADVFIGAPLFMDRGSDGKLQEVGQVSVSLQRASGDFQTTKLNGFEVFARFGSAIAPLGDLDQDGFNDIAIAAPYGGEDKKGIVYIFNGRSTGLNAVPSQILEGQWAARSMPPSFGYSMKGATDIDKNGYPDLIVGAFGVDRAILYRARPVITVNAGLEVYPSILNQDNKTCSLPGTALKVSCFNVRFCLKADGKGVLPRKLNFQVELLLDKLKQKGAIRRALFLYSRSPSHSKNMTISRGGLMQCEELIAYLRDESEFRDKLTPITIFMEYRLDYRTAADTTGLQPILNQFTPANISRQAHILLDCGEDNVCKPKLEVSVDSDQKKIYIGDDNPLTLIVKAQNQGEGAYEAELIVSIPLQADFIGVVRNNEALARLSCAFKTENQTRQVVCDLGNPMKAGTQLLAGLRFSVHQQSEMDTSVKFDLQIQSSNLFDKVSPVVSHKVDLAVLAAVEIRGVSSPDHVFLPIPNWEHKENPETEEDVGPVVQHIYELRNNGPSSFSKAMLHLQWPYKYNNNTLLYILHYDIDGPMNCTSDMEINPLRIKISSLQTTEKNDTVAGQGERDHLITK
Integrin alpha-V/beta-6, sequence (P06756 891-1048 limits assumed): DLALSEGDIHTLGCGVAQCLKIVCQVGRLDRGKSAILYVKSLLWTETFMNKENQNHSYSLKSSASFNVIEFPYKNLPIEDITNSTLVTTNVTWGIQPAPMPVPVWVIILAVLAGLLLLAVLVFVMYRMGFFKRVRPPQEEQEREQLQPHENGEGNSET
Integrin alpha-V/beta-6, sequence (P18564 22-788 limits assumed): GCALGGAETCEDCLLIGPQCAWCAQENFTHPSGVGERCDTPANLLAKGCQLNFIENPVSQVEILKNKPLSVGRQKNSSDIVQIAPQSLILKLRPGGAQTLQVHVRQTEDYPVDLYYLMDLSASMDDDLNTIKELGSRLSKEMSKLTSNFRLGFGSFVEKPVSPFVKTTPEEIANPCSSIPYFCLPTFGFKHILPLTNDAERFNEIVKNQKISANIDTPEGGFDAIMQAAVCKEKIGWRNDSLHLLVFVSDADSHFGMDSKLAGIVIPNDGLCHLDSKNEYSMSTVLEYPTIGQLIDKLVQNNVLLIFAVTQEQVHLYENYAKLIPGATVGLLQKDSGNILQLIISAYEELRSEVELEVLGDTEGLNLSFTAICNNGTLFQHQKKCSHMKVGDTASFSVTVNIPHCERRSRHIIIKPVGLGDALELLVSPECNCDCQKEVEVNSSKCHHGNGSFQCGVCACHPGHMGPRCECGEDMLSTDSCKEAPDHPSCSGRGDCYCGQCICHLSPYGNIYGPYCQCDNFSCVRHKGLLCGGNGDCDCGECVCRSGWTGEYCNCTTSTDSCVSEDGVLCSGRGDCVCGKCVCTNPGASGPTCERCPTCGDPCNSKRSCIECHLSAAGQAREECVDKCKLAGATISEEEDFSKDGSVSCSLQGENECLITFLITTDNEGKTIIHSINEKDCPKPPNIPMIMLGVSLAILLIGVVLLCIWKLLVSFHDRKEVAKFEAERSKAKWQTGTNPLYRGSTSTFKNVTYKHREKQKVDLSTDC
For assay [2], the system named is Human alphaherpesvirus 1. In words: Antiviral activity against HSV-1 R8102 infected in HEK293T cells assessed as inhibition of viral replication using ONPG as substrate incubated for 1 hrs followed by viral infection measured after 90 mins by microplate reader analysis. It counts as functional, organism-based. Conditions: dose <= 1000.0 µM, DDE = dose-dependent effect. Summed up: (§1)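 Peptides were dissolved at 10 mM (stock) in serum-free DMEM and neutralized with Tris-HCl. 293T cells (low endogenous αvβ6/αvβ8) were pretreated with increasing peptide concentrations for 1 h at 37 °C. Cells were then infected with lacZ-reporter R8102 at MOI 5 PFU/cell for 90 min at 37 °C with peptide. After rinsing, cells were incubated 8 h without peptide. Infection was read as β-galactosidase activity with ONPG; triplicate, SD.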

In assay [3] the test system is Human alphaherpesvirus 1. In words: Antiviral activity against HSV-1 R8102 infected in HEK293T cells assessed as inhibition of viral replication at 500 to 1000 uM using ONPG as substrate incubated for 1 hrs followed by viral infection measured after 90 mins by microplate reader analysis relative to control. Particulars: dose 500-1000 µM. It counts as functional. On the set-up: scale not given: the % may be the effect or the level left. Summed up: as §1

The subject of assay [4] is Human alphaherpesvirus 1. In words: Antiviral activity against HSV-1 K26GFP infected in J cells expressing nectin1 plus alphavbeta6/alphavbeta8 integrin at 700 uM incubated for 48 hrs followed by viral infection measured after 16 hrs by fluorescent microscopy. Type of assay: functional, organism-based. Particulars: time 64.0 hrs. Summed up:
(§2)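 J cells were transfected with nectin1 (75 ng DNA/24 well) plus αv+β6, αv+β8, or both integrin plasmids (300 ng each). Total DNA was made up to 675 ng with Erb-2 plasmid. At 48 h, cells got 700 μM peptide for 1 h at 37 °C, then K26GFP at 1 PFU/cell for 90 min with peptide. Acid wash (pH 3), then 16 h without peptide. EGFP was read by fluorescence microscopy and flow cytometry MFI (≥10 000 events); triplicates ± SD.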

The test system of assay [5] is Human alphaherpesvirus 1. The assay is described as follows: Antiviral activity against HSV-1 K26GFP infected in J cells expressing nectin1 plus alphavbeta6 integrin at 700 uM incubated for 48 hrs followed by viral infection measured after 16 hrs by fluorescent microscopy. Type of assay: functional, organism-based. Conditions: time 64.0 hrs. In short, it runs like this: as §2

The test system of assay [6] is Human alphaherpesvirus 1. In words: Antiviral activity against HSV-1 K26GFP infected in J cells expressing nectin1 plus alphavbeta8 integrin at 700 uM incubated for 48 hrs followed by viral infection measured after 16 hrs by fluorescent microscopy. Type of assay: functional, organism-based. Conditions: time 64.0 hrs. In short, it runs like this: as §2
Assay [7] relates to Human alphaherpesvirus 1. In words: Antiviral activity against HSV-1 K26GFP infected in J cells expressing nectin1 plus alphavbeta6/alphavbeta8 integrin assessed as alphavbeta6/alphavbeta8 receptor internalization at 700 uM incubated for 1 hrs followed by viral infection by flow cytometry assay. It counts as functional, organism-based. Summed up:
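Transfected J cells expressed nectin1 plus both αvβ6 and αvβ8 (48 h post-transfection) and were treated with 700 μM peptide for 1 h at 37 °C. Surface β6 and β8 were stained for 1 h at 4 °C with APC-conjugated mAbs outside the RGD-binding site. Nectin1 was stained with R1.302 plus APC secondary. Read-out was flow cytometry APC MFI of gated cells, ≥10 000 events; triplicates ± SD.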

Assay [8] relates to Human alphaherpesvirus 1. In words: Inhibition of HSV-1 soluble gH binding to alphavbeta6/alphavbeta8 integrin expressed in […] J cells at 700 uM incubated for 1 hr by flow cytometry assay. Type of assay: cell-based. Summed up:
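J cells were transfected with nectin1 plus αvβ6 and αvβ8 and, 48 h later, exposed to 700 μM peptide for 1 h at 37 °C. They were then incubated for 1 h at 4 °C with 2 μM One-STrEP-tagged soluble gH in DMEM/5% FBS/30 mM HEPES. Soluble gB served as the control protein. Binding was detected with PE-Strep-Tactin (1 h, 4 °C) as flow cytometry MFI (≥10 000 events); triplicates ± SD.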

`CN1C(=O)CNC(=O)[C@H](CCCNC(=N)N)NC(=O)CC[C@@H](C(N)=O)NC(=O)[C@H](C2CCCCC2)NC(=O)[C@@H]1CC(=O)O`: in assay [1], the negative-log IC50 (pIC50) – broadly, the negative decadic logarithm of the IC50, by convention in mol/L – is below 5.30.
Still for that read-out and setting: under `CC(C)C[C@H](NC(=O)[C@H](CO)NC(=O)[C@H](CC(=O)O)NC(=O)[C@H](CC(C)C)NC(=O)[C@H](CC(=O)O)NC(=O)[C@@H](NC(=O)[C@@H](N)CCCNC(=N)N)[C@@H](C)O)C(=O)N[C@@H](CCCNC(=N)N)C(=O)N[C@H](C(=O)O)[C@@H](C)O` stands 7.42.
With `CN1C(=O)[C@H](C2CCCCC2)NC(=O)[C@H](CC(=O)O)NC(=O)CNC(=O)[C@H](CCCNC(=N)N)NC(=O)CC[C@H]1C(N)=O`, the Activity entry is “Dde” in assay [2] and 70% in assay [3]. Further, the outcome in assay [4], in assay [5], in assay [6] and in assay [7] was Active. The inhibition result in assay [8] is “Active”.
Regarding `N=C(N)NCCC[C@@H]1NC(=O)CC[C@@H](C(N)=O)NC(=O)[C@H](C2CCCCC2)NC(=O)[C@H](CC(=O)O)NC(=O)CNC1=O`, the Activity result in assay [2] is “Dde”. Further, the outcome in assay [5] was Active.
